Assay outcomes from PubChem.
PRMT1 FP inh – inhibitors of human PRMT1; AID 652257; hit rate 1.3% among 370,000; inhibition, % at 2.79 µM; Q99873; recombinant PRMT1, activity-based probe fluorescence polarization;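 active means inhibition above about 21% made by adding two undisclosed values, limit read from the data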
PAD4 inh – PAD4 (human) enzyme inhibition. recombinant PAD4, RCA probe fluorescence polarization. inhibition, % at 6.36 µM. hit rate 0.41% among 330,000. Q9UM07;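 active means percent inhibition above a cutoff equal to the mean of all tested compounds plus 3 SD, cut at about 15% in these data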
Target sequence (Q9UM07 whole entry, looked up): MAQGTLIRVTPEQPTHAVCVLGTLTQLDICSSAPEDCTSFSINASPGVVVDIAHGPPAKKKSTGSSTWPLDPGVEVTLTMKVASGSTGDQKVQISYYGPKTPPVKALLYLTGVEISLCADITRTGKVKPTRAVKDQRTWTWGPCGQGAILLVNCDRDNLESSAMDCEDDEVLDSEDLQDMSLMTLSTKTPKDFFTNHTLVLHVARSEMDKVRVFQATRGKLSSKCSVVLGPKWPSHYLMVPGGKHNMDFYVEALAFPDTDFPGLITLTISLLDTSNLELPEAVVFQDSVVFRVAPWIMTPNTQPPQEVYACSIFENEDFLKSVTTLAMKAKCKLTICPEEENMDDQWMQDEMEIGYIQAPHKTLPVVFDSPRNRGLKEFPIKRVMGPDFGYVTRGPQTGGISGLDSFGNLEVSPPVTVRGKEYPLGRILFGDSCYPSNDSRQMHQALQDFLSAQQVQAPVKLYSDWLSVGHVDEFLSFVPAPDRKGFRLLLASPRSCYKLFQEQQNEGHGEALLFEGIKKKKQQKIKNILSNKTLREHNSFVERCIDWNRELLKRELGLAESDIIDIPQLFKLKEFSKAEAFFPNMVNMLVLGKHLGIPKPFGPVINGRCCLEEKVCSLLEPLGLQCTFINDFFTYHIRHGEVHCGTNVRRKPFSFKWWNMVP
TCR-CD3 inh – blocks the human TCR-CD3 interaction. TAMRA-labeled TCR probe fluorescence, biochemical. inhibition, % at 9.4 µM. hit rate 0.37% among 360,000. AID 651800; in the data active means inhibition above about 19%;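 further: recombinant mutant TCR 2C K166C tagged with TAMRA read by polarization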
SIAE primary – inhibitors of human sialic acid acetylesterase SIAE; Q9HAT2; SIAE FP-Rh probe binding, fluorescence polarization; inhibition, % at 9.66 µM; hit rate 0.69% among 370,000; AID 1053197;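 active means inhibition above a cutoff: mean of compounds within the control limits plus 3 SD of those, cut at about 17% in these data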
ABHD4 inh – inhibitors of mouse ABHD4 | Q8VD66 | purified mABHD4, FP-Rh probe fluorescence polarization | inhibition, % at 8.92 µM | hit rate 0.54% among 370,000;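 active means inhibition exceeding the mean over every tested compound plus 3 SD, cut at about 30% in these data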
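system = mouse ABHD4 enzyme, wild type | medium = HEPES pH 7.0, NaCl, Pluronic buffer | also added = FP-Rh probe | incubation = Enzyme–compound pre-incubation 45 min, then probe 60 min, both 25 °C | technique = fluorescence polarization, excitation 525 nm, emission 598 nm, BODIPY TMR filters | controls = S159A mutant high control, sample median low control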
HTRA1 inhibitor – inhibitors of human serine peptidase HTRA1; Q92743; recombinant HTRA1, FP-rhodamine activity-based probe, fluorescence polarization; inhibition, % at 5.96 µM; hit rate 0.5% among 340,000; in the data active means inhibition above about 36%
SIAE confirm – confirmation of human SIAE inhibitors; inhibition, % at 9.66 µM; shares compounds with SIAE primary; SIAE FP-Rh activity-based probe, fluorescence polarization; hit rate 13% among 2,300; AID 1117263;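 active means mean inhibition of the replicates above the hit cutoff set in the primary screen, cut at about 17% in these data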;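 further: inhibitors lower polarization as more probe stays unbound to SIAE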
Of the large screens only hits and unclear results are named; the others gave an inactive call (follow-up assays come after a bar, where shown). A selection: hits, their analogues and other compounds. The true share with any hit is near 2.9%.

COc1cc(/C=N\Nc2nc(-c3ccc(C)cc3)c(NC(C)=O)s2)ccc1O	SIAE primary 21.8 | SIAE confirm 32.8
COC(=O)CC#C[C@H](C)[C@@H](NS(=O)(=O)c1ccc(C)cc1)C1CCCCC1	none (no result: PAD4 inh, HTRA1 inhibitor)
CCN(C)c1nc(C)nc2c1nnn2Cc1ccccc1	none (no result: PAD4 inh, TCR-CD3 inh, HTRA1 inhibitor)
NC(=O)c1ccsc1NC(=O)COC(=O)c1ccc([N+](=O)[O-])o1	none
Cc1c(C(=O)O)cccc1[N+](=O)[O-]	none
COCCOC(=O)c1c(C)n(C)c2ccc(OC(=O)N3CCOCC3)cc12	none
CCCCCC(=O)Nc1ccc(-c2csc(N)n2)cc1	SIAE primary 18 | SIAE confirm inactive
CC(C)c1ccccc1NC(=O)COC(=O)C1(C)CC1(Cl)Cl (centres undefined)	none
O=[N+]([O-])c1cc(CN2CCN(c3cccc(C(F)(F)F)c3)CC2)c2cccnc2c1O	none (no result: HTRA1 inhibitor)
O=C(OCC(=O)N1CCN(C(=O)c2ccco2)CC1)c1cc(-c2ccco2)nc2ccccc12	none (no result: PRMT1 FP inh, TCR-CD3 inh, SIAE primary, ABHD4 inh)
C/C(=N\N=c1/sc2ccccc2n1C)c1ccc(N2CCOCC2)cc1	SIAE primary 19 | SIAE confirm inactive
CC(=O)NNc1cc(N2CCOCC2)nc(N2CCOCC2)n1	SIAE primary 25 | SIAE confirm inactive
COc1ccc(CCNc2ncnc3c2[nH]c2cc(OC)c(OC)cc23)cc1OC	SIAE primary 19 | SIAE confirm 26
Cn1cc(Br)c(C(=O)Nc2c(F)c(F)c(F)c(F)c2F)n1	none
Cc1cc(N2CCN(S(C)(=O)=O)C[C@@H]2C)ccc1N1CCN(Cc2ccccc2)[C@@H](C)C1	none (no result: PAD4 inh, HTRA1 inhibitor)
Nc1ccc(S(=O)(=O)NNC(=O)C(=O)NNc2ccccn2)cc1	none
c1ccc2c(c1)CCN(c1nc3ccccc3n3cnnc13)C2	SIAE primary 18 | SIAE confirm inactive
Cc1c(C(=O)N2CCCCC2)c(S(=O)(=O)N(C)Cc2ccccc2)c(C)n1C	SIAE primary 22.9 | SIAE confirm inactive
CCOC(=O)C1=C(C(=O)OCC)C2N(Cc3ccc(C#N)cc3)c3ccccc3[C@@]23C[C@@H](C(=O)OC)N(S(=O)(=O)c2c(C)noc2C)C3=N1 (some centres undefined)	none (no result: PAD4 inh, HTRA1 inhibitor)
Cn1c(O)c(C2=c3ccccc3=NC2=O)[nH]c1=S	none
COc1cc(NC(=S)NCCc2c[nH]c3ccccc23)c(OC)cc1Cl	SIAE primary 20 | SIAE confirm inactive
COc1ccc2nc(SCC(=O)N(C)CC(=O)Nc3ccc(F)cc3)[nH]c2c1	SIAE primary 18 | SIAE confirm inactive
CN(C)c1ccc(C(=O)Nc2nnc(-c3ccc(Cl)cc3)o2)cc1	SIAE primary 18.3 | SIAE confirm inactive
CCC(=O)OCCCN1CCC2(CCC(c3ccccc3)CC2)C1=O (centres undefined)	none (no result: PAD4 inh, TCR-CD3 inh, HTRA1 inhibitor)
CCCCN1CNC(=S)N(c2cc(C)ccc2C)C1	none
CC(OC(=O)c1ccc(NC(=O)CC#N)cc1)C(=O)Nc1ccc2c(c1)OCCO2 (centres undefined)	none
O=C(CSc1ccccn1)N1CCN(c2ccccc2)CC1	none (no result: PRMT1 FP inh, TCR-CD3 inh, SIAE primary, ABHD4 inh)
O=C(CCl)Nc1c(C(=O)Nc2ccc3c(c2)OCCO3)oc2ccccc12	SIAE primary 20 | SIAE confirm inactive
COc1ccc(C2(O)CN(c3ccc(C)cc3)C3=[N+]2CCCC3)cc1 (centres undefined)	SIAE primary 20 | SIAE confirm inactive
Cc1ccccc1C(=O)Nc1ccc(S(=O)(=O)N2CCN(C)CC2)cc1	SIAE primary 18.8 | SIAE confirm inactive
COc1ccccc1NC(=O)CSC1=NC(=O)C(Cc2ccccc2)C(=O)N1 (centres undefined)	none
N#CC1=C(N)OC2=C(CN(Cc3ccccc3)C/C2=C\c2cccnc2)C1c1cccnc1 (centres undefined)	none
Cc1ccc(S(=O)(=O)N2CCN(c3ccccc3)CC2)c(C)c1	SIAE primary 22 | SIAE confirm inactive
CN1C(=O)CC(N2CCC(c3nc4ccccc4[nH]3)CC2)C1=O (centres undefined)	none
CN(C)c1ccc(/C=[N+](\[O-])C2N(c3ccccc3)C(=S)SC2(C)C)cc1 (centres undefined)	SIAE primary 26 | SIAE confirm inactive
Cc1ccc(-c2ccc(C(=O)O)[nH]2)cc1	none
O=C(Nc1ccncc1)C1CCN(S(=O)(=O)c2cccc(C(F)(F)F)c2)CC1	SIAE primary 18.2 | SIAE confirm inactive
CCCCN1CNC(=S)N(c2ccc(C(=O)OCC)cc2)C1	SIAE primary 18.4 | SIAE confirm inactive
CCOC(=O)c1c(NC(=O)c2ccoc2C)sc2c1CCC2	SIAE primary 24.1 | SIAE confirm inactive
Cc1nc(NS(=O)(=O)c2ccccc2)sc1NC(=O)Nc1ccc(Cl)cc1	SIAE primary 17.6 | SIAE confirm 27.3
O=C(NCCc1ccccc1)OCc1cn(Cc2ccccc2C(F)(F)F)nn1	none (no result: PAD4 inh, TCR-CD3 inh, HTRA1 inhibitor)
O=S1(=O)c2ccc(N3CCC[C@H]3CO)cc2OCCCN1C1CC1	none (no result: PAD4 inh, TCR-CD3 inh, HTRA1 inhibitor)
CCCc1nnc(SCc2ccc(OC)cc2)n1N	SIAE primary 18 | SIAE confirm inactive
O=C(OCC#CCSc1nnc(-c2ccc(Cl)cc2)o1)c1ccc(F)cc1	none (no result: PAD4 inh, TCR-CD3 inh, HTRA1 inhibitor)
Cc1cnc(CN(C)C(=O)c2ccc3oc(Cc4ccc(Cl)cc4)nc3c2)[nH]1	SIAE primary 17.6 | SIAE confirm inactive
Cc1ccccc1N=C1Nc2ccccc2N[C@]12C[C@H]1CCC(=O)N3CC[C@@H](C2)[C@@H]13	SIAE primary 17.8 (no result: PAD4 inh) | SIAE confirm inactive
COCCCNC(=O)C[C@H]1C[C@@]2(C(=O)OC)C(=C[C@H](COCc3ccccc3)O[C@@H]2C)N(Cc2ccc3c(c2)OCO3)C1=O	SIAE primary 29.4 (no result: PAD4 inh, HTRA1 inhibitor) | SIAE confirm inactive
Cc1c(NC(=S)NC(=O)c2cccc(Br)c2)c(=O)n(-c2ccccc2)n1C	SIAE primary 17.1 | SIAE confirm inactive
Cc1sc2nc(COC(=O)CNC(=O)c3cc(F)ccc3F)[nH]c(=O)c2c1C	none (no result: PAD4 inh, TCR-CD3 inh, HTRA1 inhibitor)
COc1ccc(Cn2ccc3ccc(-c4ccc5ccn(Cc6ccc(C#N)cc6)c5c4)cc32)cc1	none (no result: PAD4 inh, TCR-CD3 inh, HTRA1 inhibitor)
Nc1[nH]n(-c2ccccc2)c(=O)c1N=Nc1ccc2c(c1)OCO2	none
COc1ccc(Oc2cn[nH]c2-c2ccc(O)cc2O)cc1	SIAE primary 19.1 | SIAE confirm inactive
O=C(Oc1ccc2ccc(=O)oc2c1)C1CCCCC1	SIAE primary 38 | SIAE confirm 34
CC(=O)N1CCc2c1cccc2S(=O)(=O)NC(CC(C)C)C(=O)Nc1ccccc1C (centres undefined)	none (no result: PAD4 inh, TCR-CD3 inh, HTRA1 inhibitor)
COc1ccc(NC(=O)CN(C)C(=O)CCSc2ccc(F)cc2)cc1	SIAE primary 19 (no result: PAD4 inh) | SIAE confirm inactive
COC(=O)[C@]12C[C@H](CC(=O)N3CCCCC3)C(=O)N(CCc3ccc(OC)c(OC)c3)C1=C[C@H](COCc1ccccc1)O[C@@H]2C	none (no result: PAD4 inh, TCR-CD3 inh, HTRA1 inhibitor)
CC(C)C[C@H]1CN([C@@H](CC(C)C)CN2CCC[C@H]2CN2C(=O)C(=O)NC[C@@H]2Cc2ccc(O)cc2)C(=O)C(=O)N1CCc1ccccc1	SIAE primary 20 (no result: PAD4 inh, HTRA1 inhibitor) | SIAE confirm inactive
Cc1ccc(NC(=O)c2ccc(NCC3CCCO3)c([N+](=O)[O-])c2)cc1Cl (centres undefined)	SIAE primary 72.3 | SIAE confirm inactive
Cc1cc(N2CC(C(=O)NCc3cccs3)CC2=O)ccc1C(C)C (centres undefined)	SIAE primary 18.0 | SIAE confirm inactive
